Compound activity: PubChem BioAssay, several laboratories
ARNT-TACC3 inh: disruptors of ARNT/TACC3 protein interaction, primary screen, biochemical, AlphaScreen, single concentration. inhibition, % at 9.99 µM. AlphaScreen His-ARNT PAS-B/GST-TACC3 binding, luminescence; TACC3 fragment carries E629A point mutation. 390,000 compounds, 0.66% hits;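 active = mean inhibition of replicates at least 50% and at least half of replicates each reaching 50%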;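 note: 0% = complete ARNT plus TACC3 wells and 100% = ARNT alone without TACC3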
mABHD4 FP: ABHD4 inhibitors, primary screen, biochemical, fluorescence polarization, mouse; 370,000 compounds, 0.54% hits; AID 720543, 2013; (Lyso)-N-acylphosphatidylethanolamine lipase (Mus musculus), Q8VD66; purified mABHD4, FP-Rh probe fluorescence polarization; inhibition, % at 8.92 µM;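 active = inhibition exceeding the mean over every tested compound plus 3 SD, cut at about 30% in these data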;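 note: 0% = plate median of compound wells and 100% = S159A mutant with DMSO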
Target sequence (Q8VD66 whole entry, looked up): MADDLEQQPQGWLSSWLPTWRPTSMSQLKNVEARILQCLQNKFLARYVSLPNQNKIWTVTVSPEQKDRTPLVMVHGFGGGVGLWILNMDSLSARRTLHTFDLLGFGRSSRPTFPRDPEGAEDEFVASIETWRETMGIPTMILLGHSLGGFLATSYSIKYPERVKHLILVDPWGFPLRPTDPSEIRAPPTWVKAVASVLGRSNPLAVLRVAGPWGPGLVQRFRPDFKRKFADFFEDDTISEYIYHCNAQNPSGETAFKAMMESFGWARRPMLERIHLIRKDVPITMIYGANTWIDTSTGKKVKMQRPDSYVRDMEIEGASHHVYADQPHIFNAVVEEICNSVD
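Doses – 8.92 µM, single dose · Material – wild-type mouse ABHD4 protein · Replication – single well per compound (singlicate) · Measure – percent inhibition of probe binding, normalized to plate controls · Schedule – 45 min compound pre-incubation plus 60 min probe step, 25 °C · Detection – fluorescence polarization with parallel and perpendicular emission, 525/598 nm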
TCR-CD3 inh: inhibitors of human TCR-CD3 interaction, primary screen, biochemical, fluorescence, TAMRA-labeled TCR probe; inhibition, % at 9.4 µM; 360,000 compounds, 0.37% hits; T-cell receptor (TCR); in the data active = inhibition above about 19%;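 note: recombinant mutant TCR 2C K166C tagged with TAMRA read by polarization; 0% = receptor in buffer alone and 100% = receptor with positive control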
SIAE inh: human SIAE inhibitors, primary screen, biochemical, fluorescence polarization, FP-Rh probe, 1536-well HTS; 370,000 compounds, 0.69% hits; inhibition, % at 9.66 µM; SIAE FP-Rh probe binding;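 active = inhibition above a cutoff: mean of compounds within the control limits plus 3 SD of those, cut at about 17% in these data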;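 note: 0% = plate median of compound wells and 100% = probe without SIAE protein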
HTRA1 inhibitor: HTRA1 serine protease inhibitors, primary screen, biochemical, fluorescence polarization, HTS | inhibition, % at 5.96 µM | 340,000 compounds, 0.5% hits | recombinant HTRA1, FP-rhodamine activity-based probe; in the data active = inhibition above about 36%;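 note: 0% = enzyme with DMSO and 100% = wells lacking enzyme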
The depositor's hits bear a star. This is a sample that favours compounds with a hit; in the whole collection about 1.8% have one here.

Brc1ccc(-c2cn3c(n2)CCc2ccc4cccnc4c2-3)cc1 was read as ARNT-TACC3 inh 47*, mABHD4 FP 9, TCR-CD3 inh -2, SIAE inh -2 and HTRA1 inhibitor -2.
`C#CCOCCOCCOCCNc1nc(N2CCN(C(=O)C(CCC(=O)O)n3cc(C(N)CC(C)C)nn3)CC2)nc(N2CCN(C(=O)C(Cc3cc4ccccc4[nH]3)n3cc(C(N)Cc4ccc(O)cc4)nn3)CC2)n1` (stereo unspecified) gave ARNT-TACC3 inh 46* and HTRA1 inhibitor -1.
Oc1ccc(COCc2ccccc2)c2cccnc12 was read as ARNT-TACC3 inh 80*, mABHD4 FP 6, TCR-CD3 inh 2, SIAE inh 8 and HTRA1 inhibitor 34.
O=C(CN1CCOCC1)N[C@@H]1CC[C@H](CCNC(=O)C2CCCCC2)O[C@@H]1CO was read as ARNT-TACC3 inh -32.
Screening CC(C)NC(=O)N[C@@H]1CC[C@H](CC(=O)NCc2ccc(Oc3ccccc3)cc2)O[C@H]1CO returned ARNT-TACC3 inh 46*.
O=C(c1ccc(Cn2c(=O)[nH]c3ccccc3c2=O)cc1)N1CCN(c2ccccn2)CC1 was read as ARNT-TACC3 inh -1, mABHD4 FP 5, TCR-CD3 inh 5, SIAE inh 3 and HTRA1 inhibitor 0.
Screening CCN(CC)c1ccc(N=Nc2ncn[nH]2)cc1 returned ARNT-TACC3 inh 70*, mABHD4 FP -7, TCR-CD3 inh -3 and SIAE inh -3.
Cc1ccc(/C(=N/Nc2ncnc3ccccc23)C(=O)O)cc1 was read as ARNT-TACC3 inh 61*, mABHD4 FP 6, TCR-CD3 inh -9, SIAE inh 8 and HTRA1 inhibitor 2.
CON(C)S(=O)(=O)c1cccc(C(=O)NC2CCSc3ccccc32)c1 (stereo unspecified) was read as ARNT-TACC3 inh 1, mABHD4 FP -11, TCR-CD3 inh 6, SIAE inh 2 and HTRA1 inhibitor -5.
For O=C(C[C@H]1C=C[C@H](NC(=O)C2CC2)[C@@H](CO)O1)NC1CCC1 the results were ARNT-TACC3 inh -5.
CC1CCN(c2ccccc2NC(=O)c2ccc(N3CCOCC3)c([N+](=O)[O-])c2)CC1 was read as ARNT-TACC3 inh 0, mABHD4 FP 5, TCR-CD3 inh 1, SIAE inh -3 and HTRA1 inhibitor -4.
`O=C(N[C@H]1CC[C@H](CCNC(=O)C2CCC2)O[C@@H]1CO)c1ccncc1` gave ARNT-TACC3 inh 0.
`CN(C)CC(=O)N1CCCCN2[C@@H](CO)[C@@H](c3ccc(/C=C/c4ccccc4)cc3)[C@@H]2C1` gave ARNT-TACC3 inh 23.
For Nc1n[nH]c(N)c1N=Nc1ccc(F)cc1 the results were ARNT-TACC3 inh -3, mABHD4 FP 2, TCR-CD3 inh 0, SIAE inh 0 and HTRA1 inhibitor -10.
C[C@@H]1CCCCO[C@@H](CN(C)C(=O)Cc2ccccc2)[C@@H](C)CN([C@H](C)CO)C(=O)c2cc(NC(=O)c3ccccc3)ccc2O1 was read as ARNT-TACC3 inh -12.
For C/C(=N\NC(=O)C1CCCN(S(=O)(=O)c2ccccc2)C1)c1ccccn1 (stereo unspecified) the results were ARNT-TACC3 inh 53*, mABHD4 FP -2, TCR-CD3 inh -1, SIAE inh 1 and HTRA1 inhibitor -10.
Screening C/C(CC(=O)Nc1cc(C)ccn1)=N\NC(=O)c1cccc(C)c1O returned ARNT-TACC3 inh 14, mABHD4 FP 11, TCR-CD3 inh 35*, SIAE inh 4 and HTRA1 inhibitor 33.
For CC(C)(C)c1ccc(C(=O)NCCCn2ccnc2)cc1 the results were ARNT-TACC3 inh active, mABHD4 FP 4, TCR-CD3 inh 10, SIAE inh -3 and HTRA1 inhibitor 0.
N/C(=N\NC(=O)Nc1ccc(Cl)cc1)c1ccccn1 was read as ARNT-TACC3 inh 66*, mABHD4 FP 6, TCR-CD3 inh -7, SIAE inh 5 and HTRA1 inhibitor 9.
`O=S(=O)(Nc1ccc(Cl)cc1)c1cccc2cccnc12` gave ARNT-TACC3 inh 38*, mABHD4 FP 0, TCR-CD3 inh 7, SIAE inh 12 and HTRA1 inhibitor -29.
`CC(C)(C)c1ccc(OCC(=O)N/N=C/C2CC=CCC2)cc1` (stereo unspecified) gave ARNT-TACC3 inh 25*, mABHD4 FP -6, TCR-CD3 inh 2, SIAE inh -3 and HTRA1 inhibitor -23.
Screening CO[C@@H]1CN(C)C(=O)c2cc(NS(C)(=O)=O)ccc2OC[C@H](C)N(Cc2ccccc2)C[C@@H]1C returned ARNT-TACC3 inh 3.
NNc1nc(-c2ccccc2)c2cc(Cl)ccc2n1 was read as ARNT-TACC3 inh -4, mABHD4 FP 6, TCR-CD3 inh 2, SIAE inh 5 and HTRA1 inhibitor 5.
Screening O=C(CSc1nncs1)Nc1nnc(-c2ccccc2)o1 returned ARNT-TACC3 inh 54*, mABHD4 FP 0, TCR-CD3 inh -4, SIAE inh 5 and HTRA1 inhibitor 2.
O=C(NN=C1CCC(=NNC(=O)c2ccccn2)CC1)c1ccccn1 was read as ARNT-TACC3 inh 66*, mABHD4 FP 4, TCR-CD3 inh 3, SIAE inh -4 and HTRA1 inhibitor 9.
Screening Cc1ccc(-c2noc(CCCC(=O)N3CCOCC3)n2)cc1 returned ARNT-TACC3 inh -2, mABHD4 FP 5, TCR-CD3 inh 6, SIAE inh -2 and HTRA1 inhibitor -5.
`OC(CNCc1ccccn1)c1ccccc1` (stereo unspecified) gave ARNT-TACC3 inh 48*, mABHD4 FP 7, TCR-CD3 inh 0, SIAE inh 2 and HTRA1 inhibitor 6.
Screening CCN1[C@@H]2c3ccc(C4=CCCCC4)c(=O)n3C[C@@H]2[C@@H](CO)[C@@H]1C(=O)NCc1cccc(OC)c1 returned ARNT-TACC3 inh -2.
Screening O=C(C[C@@H]1CC[C@H](NC(=O)Nc2ccc3c(c2)OCO3)[C@H](CO)O1)NCc1ccc(F)cc1 returned ARNT-TACC3 inh 2.
`C[C@@H]1CN([C@H](C)CO)C(=O)Cc2cc(NC(=O)Cc3ccccc3)ccc2O[C@H]1CN(C)C(=O)Nc1ccc(C(F)(F)F)cc1` gave ARNT-TACC3 inh 0.
`COc1cc(/C=N/Nc2nc(=O)[nH]nc2C)cc([N+](=O)[O-])c1O` gave ARNT-TACC3 inh 76*, mABHD4 FP -1, TCR-CD3 inh -9, SIAE inh -9 and HTRA1 inhibitor 5.
`C[C@@H]1CCCCO[C@@H](CN(C)C(=O)c2ccccc2)[C@@H](C)CN([C@H](C)CO)C(=O)c2cc(NS(=O)(=O)c3ccccc3)ccc2O1` gave ARNT-TACC3 inh -3.
